In brackets after ≈: the same amount, converted by molar mass.
Key:
Serratia marcescens = assay: Antibacterial activity against Serratia marcescens ATCC 21074 after 18 to 24 hrs by two-fold serial dilution method; format: functional
In short: (§1)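 Agar two-fold dilution MIC. Compounds were dissolved in 0.1 N NaOH and water, then serially diluted in melted Mueller-Hinton agar, with top concentrations starting at 128. Plates were inoculated at about 10 cfu and incubated at 35 °C for 18–24 h. MIC was taken as the lowest concentration giving 90% inhibition of growth.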

Morganella morganii = assay: Antibacterial activity against Morganella morganii ATCC 25830 after 18 to 24 hrs by two-fold serial dilution method; format: functional; in short: as §1
Escherichia coli [1] = assay: Antibacterial activity against extended-spectrum beta-lactamase deficient Escherichia coli ATCC 25922 after 18 to 24 hrs by two-fold serial dilution method; format: functional; in short: as §1
[2] = AUC (0 to infinity) in ICR mouse at 50 mg/kg, po administered as single dose by HPLC analysis; format: ADME, organism-based; set-up: dose 50 mg/kg, route oral, time infinity; details: in vivo
In short: (§2)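 Mice (3 per group), fasted overnight, given a single oral dose of 50 mg/kg as a suspension in 0.5% CMC. Jugular vein blood taken at 0.25, 0.5, 1, 2, 4, 6, 8 and 24 h. Serum proteins precipitated with acetonitrile and centrifuged; the dried supernatant was redissolved in acetonitrile for HPLC. PK parameters were derived directly from the concentration–time data.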

Klebsiella pneumoniae [3] = assay: Antibacterial activity against extended-spectrum beta-lactamase harboring Klebsiella pneumoniae ATCC 700603 after 18 to 24 hrs by two-fold serial dilution method; format: functional
In short: (§3)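 Agar two-fold serial dilution in Mueller-Hinton agar. Strains came from the Chinese Center for Disease Control and Prevention. Compounds were dissolved in 0.1 N NaOH and water, then diluted in melted agar to final levels stepping down from 128. Plates were inoculated with bacterial cfu and incubated at 35 C for 18–24 h. MIC is the lowest concentration giving 90% growth inhibition.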

[4] = Half life in mouse microsomes; format: ADME, Microsome
[5] = test system: Mycobacterium tuberculosis; assay: Antimycobacterial activity against Mycobacterium tuberculosis H37Rv after 7 days; format: functional; details: 168 h
In short: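 Rapid direct susceptibility test in 48-well plates. Two-fold dilutions of compound from DMSO stocks were mixed with an equal volume of bacterial suspension. Medium-only wells served as growth controls and water-only wells as no-growth controls. Plates were sealed and held at 37 C in a humid box, and controls were checked at 3 days. MIC (90% growth inhibition) was read visually by high-magnification observation of the cells and re-read at 7 days.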

[6] = Cmax in ICR mouse at 50 mg/kg, po administered as single dose by HPLC analysis; format: ADME, organism-based; set-up: dose 50 mg/kg, route oral; details: in vivo; in short: as §2
[7] = test system: Staphylococcus epidermidis; assay: Antibacterial activity against methicillin-sensitive Staphylococcus epidermidis ATCC 12228 after 18 to 24 hrs by two-fold serial dilution method; format: functional; in short: as §1
[8] = test system: Staphylococcus epidermidis; assay: Antibacterial activity against methicillin-resistant Staphylococcus epidermidis 13-3 after 18 to 24 hrs by two-fold serial dilution method; format: functional; in short: as §3
[9] = test system: Mycobacterium tuberculosis; assay: Potency index, ratio of ciprofloxacin MIC90 to compound MIC90 for Mycobacterium tuberculosis H37Rv; format: functional
Proteus vulgaris = assay: Antibacterial activity against Proteus vulgaris ATCC 29905 after 18 to 24 hrs by two-fold serial dilution method; format: functional; in short: as §1
Staphylococcus aureus [10] = assay: Antibacterial activity against methicillin-sensitive Staphylococcus aureus ATCC 29213 after 18 to 24 hrs by two-fold serial dilution method; format: functional; in short: as §3
Klebsiella pneumoniae [11] = assay: Antibacterial activity against extended-spectrum beta-lactamase deficient Klebsiella pneumoniae 15-2 after 18 to 24 hrs by two-fold serial dilution method; format: functional; in short: as §1
Klebsiella aerogenes = assay: Antibacterial activity against Enterobacter aerogenes ATCC 13048 after 18 to 24 hrs by two-fold serial dilution method; format: functional; in short: as §1
[12] = Cytotoxicity against African green monkey Vero cells assessed as reduction in cell viability after 72 hrs by MTT assay; format: cell-based; details: chlorocebus sabaeus
In short: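 VERO cells were kept in MEM with Earle's salts and 10% FBS at 37 °C, 5% CO2. They were seeded in 96-well plates and allowed to recover for 24 h. Cells were then exposed to compounds in DMSO over a series from 1000 down to 4 for 72 h. Viability was read by MTT, and CC50 was calculated by Bliss analysis.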

Escherichia coli [13] = assay: Antibacterial activity against extended-spectrum beta-lactamase harboring Escherichia coli ATCC 35218 after 18 to 24 hrs by two-fold serial dilution method; format: functional; in short: as §3
Enterobacter cloacae = assay: Antibacterial activity against Enterobacter cloacae ATCC 43560 after 18 to 24 hrs by two-fold serial dilution method; format: functional
Enterococcus faecalis [14] = assay: Antibacterial activity against Enterococcus faecalis ATCC 51299 after 18 to 24 hrs by two-fold serial dilution method; format: functional; in short: as §1
[15] = test system: Mycobacterium tuberculosis; assay: Potency index, ratio of rifampicin MIC90 to compound MIC90 for Mycobacterium tuberculosis H37Rv; format: functional
[16] = Tmax in ICR mouse at 50 mg/kg, po administered as single dose by HPLC analysis; format: ADME, organism-based; details: in vivo; in short: as §2
[17] = test system: Stenotrophomonas maltophilia; assay: Antibacterial activity against Stenotrophomonas maltophilia ATCC 13636 after 18 to 24 hrs by two-fold serial dilution method; format: functional; in short: as §1
[18] = Elimination half life in ICR mouse at 50 mg/kg, po administered as single dose by HPLC analysis; format: ADME, organism-based; details: in vivo, read-out: beta t1/2 (converted)
Providencia rettgeri = assay: Antibacterial activity against Providencia rettgeri ATCC 31052 after 18 to 24 hrs by two-fold serial dilution method; format: functional; in short: as §1
[19] = test system: Acinetobacter calcoaceticus; assay: Antibacterial activity against Acinetobacter calcoaceticus ATCC 19606 after 18 to 24 hrs by two-fold serial dilution method; format: functional; in short: as §1
Citrobacter freundii = assay: Antibacterial activity against extended-spectrum beta-lactamase harboring Citrobacter freundii ATCC 43864 after 18 to 24 hrs by two-fold serial dilution method; format: functional; in short: as §3
Enterococcus faecium [20] = assay: Antibacterial activity against Enterococcus faecium 13-7 after 18 to 24 hrs by two-fold serial dilution method; format: functional; in short: as §1
Pseudomonas aeruginosa = assay: Antibacterial activity against Pseudomonas aeruginosa ATCC 27853 after 18 to 24 hrs by two-fold serial dilution method; format: functional; in short: as §1
Staphylococcus aureus [21] = assay: Antibacterial activity against methicillin-resistant Staphylococcus aureus ATCC 33591 after 18 to 24 hrs by two-fold serial dilution method; format: functional; in short: as §3
Enterococcus faecium [22] = assay: Antibacterial activity against Enterococcus faecium ATCC 700221 after 18 to 24 hrs by two-fold serial dilution method; format: functional; in short: as §1
Proteus mirabilis = assay: Antibacterial activity against Proteus mirabilis 13-1 after 18 to 24 hrs by two-fold serial dilution method; format: functional; in short: as §1
Enterococcus faecalis [23] = assay: Antibacterial activity against Enterococcus faecalis ATCC 29212 after 18 to 24 hrs by two-fold serial dilution method; format: functional; in short: as §1

SMILES: Cc1ccc2c(c1)C(=O)C(=O)N2CCCN1CCN(c2cc3c(cc2F)c(=O)c(C(=O)O)cn3C2CC2)CC1
- MIC90 (Serratia marcescens): 0.25 µg/mL (≈ 0.469 µM)
- MIC90 (Morganella morganii): ≤ 0.03 µg/mL
- MIC90 (Escherichia coli [1]): ≤ 0.03 µg/mL
- AUC(0-inf) [2]: 4990 ng·h/mL
- MIC90 (Klebsiella pneumoniae [3]): 1 µg/mL (≈ 1.88 µM)
- half-life [4]: 0.517 h
- MIC90 [5]: 0.1 µg/mL (≈ 0.188 µM)
- Cmax [6]: 1230 ng/mL
- MIC90 [7]: 0.125 µg/mL (≈ 0.235 µM)
- MIC90 [8]: 2 µg/mL (≈ 3.76 µM)
- Ratio [9]: 4
- MIC90 (Proteus vulgaris): ≤ 0.03 µg/mL
- MIC90 (Staphylococcus aureus [10]): 0.125 µg/mL (≈ 0.235 µM)
- MIC90 (Klebsiella pneumoniae [11]): 0.06 µg/mL (≈ 0.113 µM)
- MIC90 (Klebsiella aerogenes): 0.06 µg/mL (≈ 0.113 µM)
- CC50 at 72 h [12]: 64 µg/mL (≈ 120 µM)
- MIC90 (Escherichia coli [13]): ≤ 0.03 µg/mL
- MIC90 (Enterobacter cloacae): ≤ 0.03 µg/mL
- MIC90 (Enterococcus faecalis [14]): 0.5 µg/mL (≈ 0.939 µM)
- Ratio [15]: 8
- Tmax [16]: 1.3 h
- MIC90 [17]: 0.06 µg/mL (≈ 0.113 µM)
- half-life [18]: 4.1 h
- MIC90 (Providencia rettgeri): ≤ 0.03 µg/mL
- MIC90 [19]: 0.25 µg/mL (≈ 0.469 µM)
- MIC90 (Citrobacter freundii): ≤ 0.03 µg/mL
- MIC90 (Enterococcus faecium [20]): 32 µg/mL (≈ 60.1 µM)
- MIC90 (Pseudomonas aeruginosa): 2 µg/mL (≈ 3.76 µM)
- MIC90 (Staphylococcus aureus [21]): 0.125 µg/mL (≈ 0.235 µM)
- MIC90 (Enterococcus faecium [22]): 4 µg/mL (≈ 7.51 µM)
- MIC90 (Proteus mirabilis): ≤ 0.03 µg/mL
- MIC90 (Enterococcus faecalis [23]): 0.5 µg/mL (≈ 0.939 µM)

SMILES: O=C(O)c1cn(C2CC2)c2cc(N3CCNCC3)c(F)cc2c1=O [CIPROFLOXACIN]
- MIC90 (Serratia marcescens): 0.06 µg/mL (≈ 0.181 µM)
- MIC90 (Morganella morganii): ≤ 0.03 µg/mL
- MIC90 (Escherichia coli [1]): ≤ 0.03 µg/mL
- AUC(0-inf) [2]: 17800 ng·h/mL
- MIC90 (Klebsiella pneumoniae [3]): 0.5 µg/mL (≈ 1.51 µM)
- MIC90 [5]: 0.78 µg/mL (≈ 2.35 µM)
- Cmax [6]: 3130 ng/mL
- MIC90 [7]: 0.125 µg/mL (≈ 0.377 µM)
- MIC90 [8]: 64 µg/mL (≈ 193 µM)
- MIC90 (Proteus vulgaris): ≤ 0.03 µg/mL
- MIC90 (Staphylococcus aureus [10]): 0.25 µg/mL (≈ 0.754 µM)
- MIC90 (Klebsiella pneumoniae [11]): ≤ 0.03 µg/mL
- MIC90 (Klebsiella aerogenes): ≤ 0.03 µg/mL
- CC50 at 72 h [12]: 128 µg/mL (≈ 386 µM)
- MIC90 (Escherichia coli [13]): ≤ 0.03 µg/mL
- MIC90 (Enterococcus faecalis [14]): 0.5 µg/mL (≈ 1.51 µM)
- Tmax [16]: 1.8 h
- MIC90 [17]: 2 µg/mL (≈ 6.04 µM)
- MIC90 (Providencia rettgeri): ≤ 0.03 µg/mL
- MIC90 [19]: 0.5 µg/mL (≈ 1.51 µM)
- MIC90 (Citrobacter freundii): ≤ 0.03 µg/mL
- MIC90 (Enterococcus faecium [20]): 128 µg/mL (≈ 386 µM)
- MIC90 (Pseudomonas aeruginosa): 0.25 µg/mL (≈ 0.754 µM)
- MIC90 (Staphylococcus aureus [21]): 0.5 µg/mL (≈ 1.51 µM)
- MIC90 (Enterococcus faecium [22]): 8 µg/mL (≈ 24.1 µM)
- MIC90 (Proteus mirabilis): ≤ 0.03 µg/mL
- MIC90 (Enterococcus faecalis [23]): 0.5 µg/mL (≈ 1.51 µM)
